Experiments:
[1] = i.v., low molar activity tracer, PET-CT; cited from earlier work
healthy volunteers = assay: first-in-human adverse event monitoring in healthy volunteers; format: in vivo
Method in brief: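 Participants were aged 56–75 (four male, four female). Tracer was given as an i.v. bolus (1–2 min) via a cephalic-vein catheter, supine, before 94 min of PET-MR over three sessions ending at 214 min. Adverse events were watched for continuously during scans, breaks and afterwards. Vital signs and ECG were taken ~60 min post-imaging, then physician/nurse review before discharge and off-site follow-up at 24–48 h. Later events were self-reported.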

[2] = whole-body PET-MR biodistribution and TIAC determination; format: in vivo, human
Method in brief: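 Tracer 70.3–355 MBq was given as an i.v. bolus; whole-body PET-MR used 6 bed positions. WB1–WB5 ran 0–34 min (1 min/bed), WB6–7 35–60 min (2 min/bed), WB8 80–104 min and WB9 180–214 min (4 min/bed). Voiding and water were allowed in breaks. SUV was read from AMIDE VOIs at early times (<1 h). Decay-corrected %IA per organ VOI over time was fitted by the exponential model (OLINDA/EXM 1.1) for TIACs.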

COC(=O)[C@@H](N)CC(=O)Nc1ccc2c(c1)Cc1cc([18F])ccc1-2 [[^18F]RP-115, methyl N^4-(7-[^18F]fluoro-9H-fluoren-2-yl)asparaginate]
CNS activity uptake (SUV) [1]: > 1
adverse events / pharmacological effects (healthy volunteers; 70.3–355 MBq i.v. bolus, n=8, ≤48 h and up to 1 year): no adverse events (AE) or clinically detectable pharmacological effects
tolerability (healthy volunteers; 70.3–355 MBq i.v., n=8, PET-MR scanning protocol): well tolerated
SUV, brain and spinal tissues ([2]; 27–34 min after injection): > 1
SUV, major organs, CNS and peripheral tissues ([2]; 27–34 min after injection): > 1
TIAC, Brain ([2]; F1 (189 MBq)): 0.084 MBq-h/MBq
TIAC, Gallbladder wall ([2]; F1 (189 MBq)): 0.0031 MBq-h/MBq
TIAC, Heart contents ([2]; F1 (189 MBq)): 0.00463 MBq-h/MBq
TIAC, Heart wall ([2]; F1 (189 MBq)): 0.0155 MBq-h/MBq
TIAC, Kidneys ([2]; F1 (189 MBq)): 0.25 MBq-h/MBq
TIAC, Liver ([2]; F1 (189 MBq)): 0.209 MBq-h/MBq
TIAC, Lungs ([2]; F1 (189 MBq)): 0.274 MBq-h/MBq
TIAC, Pancreas ([2]; F1 (189 MBq)): 0.00899 MBq-h/MBq
TIAC, Remainder ([2]; F1 (189 MBq)): 1.28 MBq-h/MBq
TIAC, Small intestine ([2]; F1 (189 MBq)): 0.0843 MBq-h/MBq
TIAC, Spleen ([2]; F1 (189 MBq)): 0.0284 MBq-h/MBq
TIAC, Thymus ([2]; F1 (189 MBq)): 0.00372 MBq-h/MBq
TIAC, Thyroid ([2]; F1 (189 MBq)): 0.00052 MBq-h/MBq
TIAC, Urinary bladder contents ([2]; F1 (189 MBq)): 0.138 MBq-h/MBq
TIAC, Uterus/Uterine wall ([2]; F1 (189 MBq)): 0.00432 MBq-h/MBq
TIAC, Brain ([2]; F2, no voiding (355 MBq)): 0.075 MBq-h/MBq
TIAC, Gallbladder wall ([2]; F2, no voiding (355 MBq)): 0.00204 MBq-h/MBq
TIAC, Heart contents ([2]; F2, no voiding (355 MBq)): 0.00054 MBq-h/MBq
TIAC, Heart wall ([2]; F2, no voiding (355 MBq)): 0.0118 MBq-h/MBq
TIAC, Kidneys ([2]; F2, no voiding (355 MBq)): 0.391 MBq-h/MBq
TIAC, Liver ([2]; F2, no voiding (355 MBq)): 0.202 MBq-h/MBq
TIAC, Lungs ([2]; F2, no voiding (355 MBq)): 0.31 MBq-h/MBq
TIAC, Pancreas ([2]; F2, no voiding (355 MBq)): 0.00377 MBq-h/MBq
TIAC, Small intestine ([2]; F2, no voiding (355 MBq)): 0.0474 MBq-h/MBq
TIAC, Spleen ([2]; F2, no voiding (355 MBq)): 0.00188 MBq-h/MBq
TIAC, Thymus ([2]; F2, no voiding (355 MBq)): 0.00178 MBq-h/MBq
TIAC, Thyroid ([2]; F2, no voiding (355 MBq)): 0.0047 MBq-h/MBq
TIAC, Urinary bladder contents ([2]; F2, no voiding (355 MBq)): 0.127 MBq-h/MBq
TIAC, Uterus/Uterine wall ([2]; F2, no voiding (355 MBq)): 0.0564 MBq-h/MBq
TIAC, Brain ([2]; F3 (117 MBq)): 0.0606 MBq-h/MBq
TIAC, Gallbladder wall ([2]; F3 (117 MBq)): 0.00328 MBq-h/MBq
TIAC, Heart contents ([2]; F3 (117 MBq)): 0.00112 MBq-h/MBq
TIAC, Heart wall ([2]; F3 (117 MBq)): 0.0131 MBq-h/MBq
TIAC, Kidneys ([2]; F3 (117 MBq)): 0.266 MBq-h/MBq
TIAC, Liver ([2]; F3 (117 MBq)): 0.262 MBq-h/MBq
TIAC, Lungs ([2]; F3 (117 MBq)): 0.186 MBq-h/MBq
TIAC, Pancreas ([2]; F3 (117 MBq)): 0.00504 MBq-h/MBq
TIAC, Remainder ([2]; F3 (117 MBq)): 1.44 MBq-h/MBq
TIAC, Small intestine ([2]; F3 (117 MBq)): 0.0667 MBq-h/MBq
TIAC, Spleen ([2]; F3 (117 MBq)): 0.011 MBq-h/MBq
TIAC, Thymus ([2]; F3 (117 MBq)): 0.00146 MBq-h/MBq
TIAC, Thyroid ([2]; F3 (117 MBq)): 0.00131 MBq-h/MBq
TIAC, Urinary bladder contents ([2]; F3 (117 MBq)): 0.00659 MBq-h/MBq
TIAC, Uterus/Uterine wall ([2]; F3 (117 MBq)): 0.0115 MBq-h/MBq
TIAC, Brain ([2]; F4 (167 MBq)): 0.0781 MBq-h/MBq
TIAC, Gallbladder wall ([2]; F4 (167 MBq)): 0.00062 MBq-h/MBq
TIAC, Heart contents ([2]; F4 (167 MBq)): 0.0015 MBq-h/MBq
TIAC, Heart wall ([2]; F4 (167 MBq)): 0.0212 MBq-h/MBq
TIAC, Kidneys ([2]; F4 (167 MBq)): 0.245 MBq-h/MBq
TIAC, Liver ([2]; F4 (167 MBq)): 0.192 MBq-h/MBq
TIAC, Lungs ([2]; F4 (167 MBq)): 0.231 MBq-h/MBq
TIAC, Pancreas ([2]; F4 (167 MBq)): 0.0053 MBq-h/MBq
TIAC, Remainder ([2]; F4 (167 MBq)): 1.22 MBq-h/MBq
TIAC, Small intestine ([2]; F4 (167 MBq)): 0.126 MBq-h/MBq
TIAC, Spleen ([2]; F4 (167 MBq)): 0.0057 MBq-h/MBq
TIAC, Thymus ([2]; F4 (167 MBq)): 0.0021 MBq-h/MBq
TIAC, Thyroid ([2]; F4 (167 MBq)): 0.0009 MBq-h/MBq
TIAC, Urinary bladder contents ([2]; F4 (167 MBq)): 0.0319 MBq-h/MBq
TIAC, Uterus/Uterine wall ([2]; F4 (167 MBq)): 0.0133 MBq-h/MBq
TIAC, Brain ([2]; M1 (326 MBq)): 0.0947 MBq-h/MBq
TIAC, Gallbladder wall ([2]; M1 (326 MBq)): 0.00525 MBq-h/MBq
TIAC, Heart contents ([2]; M1 (326 MBq)): 0.00354 MBq-h/MBq
TIAC, Heart wall ([2]; M1 (326 MBq)): 0.0301 MBq-h/MBq
TIAC, Kidneys ([2]; M1 (326 MBq)): 0.351 MBq-h/MBq
TIAC, Liver ([2]; M1 (326 MBq)): 0.34 MBq-h/MBq
TIAC, Lungs ([2]; M1 (326 MBq)): 0.322 MBq-h/MBq
TIAC, Pancreas ([2]; M1 (326 MBq)): 0.0022 MBq-h/MBq
TIAC, Remainder ([2]; M1 (326 MBq)): 1.27 MBq-h/MBq
TIAC, Small intestine ([2]; M1 (326 MBq)): 0.161 MBq-h/MBq
TIAC, Spleen ([2]; M1 (326 MBq)): 0.0528 MBq-h/MBq
TIAC, Thymus ([2]; M1 (326 MBq)): 0.00576 MBq-h/MBq
TIAC, Thyroid ([2]; M1 (326 MBq)): 0.0007 MBq-h/MBq
TIAC, Urinary bladder contents ([2]; M1 (326 MBq)): 0.00668 MBq-h/MBq
TIAC, Brain ([2]; M2 (289 MBq)): 0.0531 MBq-h/MBq
TIAC, Gallbladder wall ([2]; M2 (289 MBq)): 0.0017 MBq-h/MBq
TIAC, Heart contents ([2]; M2 (289 MBq)): 0.0248 MBq-h/MBq
TIAC, Heart wall ([2]; M2 (289 MBq)): 0.202 MBq-h/MBq
TIAC, Kidneys ([2]; M2 (289 MBq)): 0.424 MBq-h/MBq
TIAC, Liver ([2]; M2 (289 MBq)): 0.19 MBq-h/MBq
TIAC, Lungs ([2]; M2 (289 MBq)): 0.0012 MBq-h/MBq
TIAC, Pancreas ([2]; M2 (289 MBq)): 0.111 MBq-h/MBq
TIAC, Remainder ([2]; M2 (289 MBq)): 1.37 MBq-h/MBq
TIAC, Small intestine ([2]; M2 (289 MBq)): 0.00196 MBq-h/MBq
TIAC, Spleen ([2]; M2 (289 MBq)): 0.0158 MBq-h/MBq
TIAC, Thymus ([2]; M2 (289 MBq)): 0.0013 MBq-h/MBq
TIAC, Thyroid ([2]; M2 (289 MBq)): 0.00039 MBq-h/MBq
TIAC, Urinary bladder contents ([2]; M2 (289 MBq)): 0.017 MBq-h/MBq
TIAC, Brain ([2]; M3 (70.3 MBq)): 0.0611 MBq-h/MBq
TIAC, Gallbladder wall ([2]; M3 (70.3 MBq)): 0.00199 MBq-h/MBq
TIAC, Heart contents ([2]; M3 (70.3 MBq)): 0.0027 MBq-h/MBq
TIAC, Heart wall ([2]; M3 (70.3 MBq)): 0.0297 MBq-h/MBq
TIAC, Kidneys ([2]; M3 (70.3 MBq)): 0.286 MBq-h/MBq
TIAC, Liver ([2]; M3 (70.3 MBq)): 0.249 MBq-h/MBq
TIAC, Lungs ([2]; M3 (70.3 MBq)): 0.298 MBq-h/MBq
TIAC, Pancreas ([2]; M3 (70.3 MBq)): 0.00353 MBq-h/MBq
TIAC, Remainder ([2]; M3 (70.3 MBq)): 1.29 MBq-h/MBq
TIAC, Small intestine ([2]; M3 (70.3 MBq)): 0.0651 MBq-h/MBq
TIAC, Spleen ([2]; M3 (70.3 MBq)): 0.0218 MBq-h/MBq
TIAC, Thymus ([2]; M3 (70.3 MBq)): 0.00217 MBq-h/MBq
TIAC, Thyroid ([2]; M3 (70.3 MBq)): 0.00057 MBq-h/MBq
TIAC, Urinary bladder contents ([2]; M3 (70.3 MBq)): 0.0429 MBq-h/MBq
TIAC, Brain ([2]; M4 (153 MBq)): 0.078 MBq-h/MBq
TIAC, Gallbladder wall ([2]; M4 (153 MBq)): 0.00356 MBq-h/MBq
TIAC, Heart contents ([2]; M4 (153 MBq)): 0.0033 MBq-h/MBq
TIAC, Heart wall ([2]; M4 (153 MBq)): 0.0276 MBq-h/MBq
TIAC, Kidneys ([2]; M4 (153 MBq)): 0.332 MBq-h/MBq
TIAC, Liver ([2]; M4 (153 MBq)): 0.229 MBq-h/MBq
TIAC, Lungs ([2]; M4 (153 MBq)): 0.214 MBq-h/MBq
TIAC, Pancreas ([2]; M4 (153 MBq)): 0.00723 MBq-h/MBq
TIAC, Remainder ([2]; M4 (153 MBq)): 1.39 MBq-h/MBq
TIAC, Small intestine ([2]; M4 (153 MBq)): 0.12 MBq-h/MBq
TIAC, Spleen ([2]; M4 (153 MBq)): 0.0354 MBq-h/MBq
TIAC, Thymus ([2]; M4 (153 MBq)): 0.00492 MBq-h/MBq
TIAC, Thyroid ([2]; M4 (153 MBq)): 0.00105 MBq-h/MBq
TIAC, Urinary bladder contents ([2]; M4 (153 MBq)): 0.0178 MBq-h/MBq
